Experimental data from ChEMBL document CHEMBL1145431, “Improved anti-osteoporosis potency and reduced endometrial membrane hyperplasia during hormone replacement therapy with estrogen-RGD peptide conjugates” (2007).
Where a SMILES comes first, the peptide text is derived from it. The star is where a group is joined. X2 = C[C@]12CC[C@@H]3c4ccc(OCC(=O)*)cc4CC[C@H]3[C@@H]1CCC2=O

Assays:
Mus musculus [1] = experiment: Effect on dry weight of femurs in ovariectomized mouse at 0.1103 mmol/kg, ip once daily for 4 weeks; type: functional, Femur
Summary of the method: (§1)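 Female Kuiming mice (7 weeks, 30.7 ± 3.1 g) ovariectomized, sham group abdominorotomy. From day 5, i.p. once daily for 4 weeks at 110.3 × 10-3 mmol/kg in 0.5% CMC. Left femur cleaned, length measured, defatted in chloroform-methanol (2:1, 2 × 3 h), dried 120 °C 6 h for dry weight, ashed 800 °C 8 h. Mineral content = ash/dry weight. Ash dissolved in 6 N HCl and diluted. Ca by o-methylphenolphthalein complexone, P by molybdenum blue. Lungs and livers weighed directly.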

Mus musculus [2] = experiment: Effect on calcium level in ovariectomized mouse at 0.1103 mmol/kg, ip once daily for 4 weeks; type: functional; summary of the method: as §1
Mus musculus [3] = experiment: Effect on serum phosphorus level in ovariectomized mouse at 0.1103 mmol/kg, ip once daily for 4 weeks; type: functional
Summary of the method: (§2)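 OVX Kuiming mice dosed i.p. daily for 4 weeks in 0.5% CMC. Blood taken retro-orbitally on the day after the last dose, stood 30 min, spun at 3000 g for 20 min, serum stored at -20 °C. Calcium by o-methylphenolphthalein complexone, phosphorus by molybdenum blue, ALP by activity with disodium phenylphosphate substrate.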

Mus musculus [4] = experiment: Effect on liver weight in ovariectomized mouse at 0.110 mmol/kg, ip once daily for 4 weeks; type: functional; summary of the method: as §1
Mus musculus [5] = experiment: Effect on serum calcium level in ovariectomized mouse at 0.1103 mmol/kg, ip once daily for 4 weeks; type: functional; summary of the method: as §2
Mus musculus [6] = experiment: Effect on femur length in ovariectomized mouse at 0.1103 mmol/kg, ip once daily for 4 weeks; type: functional; summary of the method: as §1
Mus musculus [7] = experiment: Effect on uterus weight in ovariectomized mouse at 0.1103 mmol/kg, ip once daily for 4 weeks; type: functional
Summary of the method: (§3)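 Female Kuiming mice (7 weeks old, 30.7 ± 3.1 g), abdominal OVX under pentobarbital (40.0 mg/kg i.p.). From day 5 after surgery, i.p. injection once daily for 4 weeks, compound in aqueous 0.5% CMC prepared just before use. The day after the last dose, mice were anesthetized and killed, and lungs, livers, spleens and uteri were removed and weighed directly. n = 12, ANOVA, p < 0.05.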

Mus musculus [8] = experiment: Effect on serum ALP lavel in ovariectomized mouse at 0.1103 mmol/kg, ip once daily for 4 weeks; type: functional; summary of the method: as §2
Mus musculus [9] = experiment: Effect on femur ash weight in ovariectomized mouse at 0.1103 mmol/kg, ip once daily for 4 weeks; type: functional; summary of the method: as §1
Mus musculus [10] = experiment: Increase in body weight in ovariectomized mouse at 0.1103 mmol/kg, ip once daily for 4 weeks; type: functional
Summary of the method: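 Female Kuiming mice (30.7 ± 3.1 g) underwent abdominal OVX; the sham group had abdominorotomy only. From day 5 after surgery, i.p. dosing once daily for 4 weeks at 110.3 × 10-3 mmol/kg in aqueous 0.5% CMC. Body weight was recorded on the day of the last administration.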

Mus musculus [11] = experiment: Effect on phosphorus level in ovariectomized mouse at 0.1103 mmol/kg, ip once daily for 4 weeks; type: functional; summary of the method: as §1
Mus musculus [12] = experiment: Effect on mineral content in ovariectomized mouse at 0.1103 mmol/kg, ip once daily for 4 weeks; type: functional; summary of the method: as §1
Mus musculus [13] = experiment: Effect on spleen weight in ovariectomized mouse at 0.1103 mmol/kg, ip once daily for 4 weeks; type: functional; summary of the method: as §3
Mus musculus [14] = experiment: Effect on lung weight in ovariectomized mouse at 0.1103 mmol/kg, ip once daily for 4 weeks; type: functional; summary of the method: as §1
Mus musculus [15] = experiment: Effect on femur ash weight in mouse at 0.1103 mmol/kg, po; type: functional
Summary of the method: (§4)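 Female Kuiming mice (7 weeks old, 30.7 ± 3.1 g) under abdominal OVX, sham group abdominorotomy only. From day 5 after surgery, dosed orally once daily for 4 weeks at 110.3 × 10-3 mmol/kg in 0.5% CMC (0.2 mL), vehicle group CMC alone. Blood drawn retro-orbitally, then left femur and organs removed under pentobarbital (40.0 mg/kg, i.p.).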

Mus musculus [16] = experiment: Effect on phosphorus level in mouse at 0.110 mmol/kg, po; type: functional; summary of the method: as §4
Mus musculus [17] = experiment: Effect on serum ALP level in mouse at 0.1103 mmol/kg, po; type: functional
Summary of the method: (§5)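 Oral OVX Kuiming mouse model, dosed daily for 4 weeks at 110.3 × 10-3 mmol/kg in 0.5% CMC. Retro-orbital blood stood 30 min at room temperature and was spun at 3000 g for 20 min. Serum kept at -20 °C. Calcium read by o-methylphenolphthalein complexone, phosphorus by molybdenum blue, ALP by activity on disodium phenylphosphate substrate.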

Mus musculus [18] = experiment: Effect on serum calcium level in mouse at 0.1103 mmol/kg, po; type: functional; summary of the method: as §5
Mus musculus [19] = experiment: Effect on lenght of femur in mouse at 0.110 mmol/kg, po; type: functional; summary of the method: as §4
Mus musculus [20] = experiment: Effect on liver weight in mouse at 0.1103 mmol/kg, po; type: functional; summary of the method: as §4
Mus musculus [21] = experiment: Effect on lung weight in mouse at 0.1103 mmol/kg, po; type: functional; summary of the method: as §4
Mus musculus [22] = experiment: Effect on calcium level in mouse at 0.1103 mmol/kg, po; type: functional; summary of the method: as §4
Mus musculus [23] = experiment: Effect on spleen weight in mouse at 0.1103 mmol/kg, po; type: functional; summary of the method: as §4
Mus musculus [24] = experiment: Effect on serum phosphorous Concentration in mouse at 0.110 mmol/kg, po; type: functional; summary of the method: as §5
Mus musculus [25] = experiment: Effect on dry weight of femurs in mouse at 0.1103 mmol/kg, po; type: functional, Femur; summary of the method: as §4

Compound	Activity (Mus musculus [1]) [mg]	Activity (Mus musculus [2]) [%]	Activity (Mus musculus [3]) [mmol/L]	Activity (Mus musculus [4]) [g]	Activity (Mus musculus [5]) [mmol/L]	Activity (Mus musculus [6]) [cm]	Activity (Mus musculus [7]) [mg]	Activity (Mus musculus [8]) [U/L]	Activity (Mus musculus [9]) [mg]	Activity (Mus musculus [10]) [g]	Activity (Mus musculus [11]) [%]	Ratio (Mus musculus [12])	Activity (Mus musculus [13]) [mg]	Activity (Mus musculus [14]) [mg]	other results
C[C@]12CC[C@@H]3c4ccc(OCC(=O)N[C@@H](CCCNC(=N)N)C(=O)NCC(=O)N[C@@H](CC(=O)O)C(=O)N[C@@H](CO)C(=O)O)cc4CC[C@H]3[C@@H]1CCC2=O (X2-RGDS-OH)	66.9	47.613	1.604	1.347	2	1.634	63.3	32.371	22.6	32.9	24.399	0.438	129	173	–
N=C(N)NCCC[C@H](N)C(=O)NCC(=O)N[C@@H](CC(=O)O)C(=O)N[C@@H](Cc1ccccc1)C(=O)O (H-RGDF-OH)	60	43.815	1.599	1.413	2.012	1.62	69.8	35.643	22.5	33.3	24.585	0.423	134	163	–
CC(C)[C@H](NC(=O)[C@H](CC(=O)O)NC(=O)CNC(=O)[C@@H](N)CCCNC(=N)N)C(=O)O (H-RGDV-OH)	58.8	42.739	1.605	1.153	2.011	1.614	61.1	35.614	27.8	33.4	24.759	0.394	127	171	–
C[C@]12CC[C@@H]3c4ccc(O)cc4CC[C@H]3[C@@H]1CC[C@@H]2O [ESTRADIOL]	57.7	44.466	1.601	1.565	2.013	1.63	177.1	35.286	28.5	34.1	24.995	–	151	168	Activity (Mus musculus [15]): 22.2 mg; Activity (Mus musculus [16]): 24.53%; Activity (Mus musculus [17]): 37.705 U/L; Activity (Mus musculus [18]): 2.02 mmol/L; Activity (Mus musculus [19]): 1.62 cm; Activity (Mus musculus [20]): 1.335 g; Activity (Mus musculus [21]): 168 mg; Activity (Mus musculus [22]): 41.729%; Activity (Mus musculus [23]): 141 mg; Activity (Mus musculus [24]): 1.6 mmol/L; Activity (Mus musculus [25]): 63.1 mg
C[C@]12CC[C@@H]3c4ccc(OCC(=O)N[C@@H](CCCNC(=N)N)C(=O)NCC(=O)N[C@@H](CC(=O)O)C(=O)N[C@@H](Cc5ccccc5)C(=O)O)cc4CC[C@H]3[C@@H]1CCC2=O (X2-RGDF-OH)	65.9	49.55	1.602	1.458	2.008	1.639	55.8	32.407	24.7	34.5	24.588	0.462	140	179	–
C[C@]12CC[C@@H]3c4ccc(O)cc4CC[C@H]3[C@@H]1CCC2=O [ESTRONE]	61.1	43.84	1.601	1.318	2.012	1.606	141.9	36.271	20.8	34.3	23.979	0.43	150	176	–
N=C(N)NCCC[C@H](N)C(=O)NCC(=O)N[C@@H](CC(=O)O)C(=O)N[C@@H](CO)C(=O)O	59.8	43.48	1.603	1.295	2.01	1.617	71	36.643	27.8	34	24.888	0.396	138	168	–
CC(C)[C@H](NC(=O)[C@H](CC(=O)O)NC(=O)CNC(=O)[C@H](CCCNC(=N)N)NC(=O)COc1ccc2c(c1)CC[C@@H]1[C@@H]2CC[C@]2(C)C(=O)CC[C@@H]12)C(=O)O (X2-RGDV-OH)	63.9	47.173	1.602	1.389	2.008	1.628	51.9	32.229	21.9	34.1	24.75	0.429	131	168	–
